High-throughput results from PubChem.
KCNQ1 pot – potentiates or activates the human KCNQ1 potassium channel | P51787 | CHO-K1 KCNQ1, thallium flux FluxOR fluorescence; hits give high values | B-score at 10 µM | 0.35% of 310,000 active;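 active = fluorescence ratio B-score, a plate-corrected score, at least three library SD, with initial intensity B-score within 5 SD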
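Assay system: stable KCNQ1 CHO-K1 line; medium: assay buffer, equal DMSO in all wells; timing: 90 min dye loading and 20 min compound exposure, both at room temperature; technique: kinetic FluxOR thallium fluorescence, 10-s 1-Hz baseline, 110-s post-stimulus read; read-out basis: B score of baseline-normalized fluorescence ratio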
KCNQ1 block – blocks the human KCNQ1 potassium channel; 1.3% of 310,000 active; CHO-K1 KCNQ1, FluxOR thallium flux fluorescence; hits give high values; B-score at 10 µM; AID 2642;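 active = compounds whose thallium flux B-score, printed positive for inhibition, exceeds three library SD while starting fluorescence stays within three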;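 also: channel opened by potassium depolarization with thallium stimulus after 20 min compound exposure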
KCNK9 block – inhibitors of human KCNK9 two-pore domain potassium channel | Q9NPC2 | HEK293 KCNK9, FluxOR thallium flux fluorescence; hits give low values | B-score at 10 µM | 1.2% of 310,000 active | AID 488922;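 active = ratio B-score over 3 SD below the library mean, with starting fluorescence within 5 SD of its mean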;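 also: negative B-score means less thallium flux so channel inhibition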
hERG rescue – shields human hERG channel from block by proarrhythmic agents; Q12809; CHO-hERG, FluxOR thallium flux, dofetilide IC70 present; activation (rescue from dofetilide block), less the hit threshold, % at 10 µM; 0.51% of 310,000 active; AID 1511;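 active = activation above the mean of controls blocked by dofetilide plus 5 SD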;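 also: thallium influx through hERG after potassium depolarization seen as dye fluorescence rise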
Kir21 block – blocks the mouse Kir2.1 inward-rectifier potassium channel; P35561; HEK293-Kir2.1, FluxOR thallium flux fluorescence; hits give low values; B-score at 10 µM; 0.85% of 310,000 active; AID 1672;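 active = fluorescence ratio B-score at or below minus 3 SD of library scores, with starting-brightness B-score within 2 SD, cut at about -4.2 in these data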;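 also: channel flux triggered by added potassium and thallium sulfate stimulus; B-score of peak minus minimum fluorescence over baseline after thallium stimulus; more negative B-score means stronger Kir2.1 block with less thallium influx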
KCNK3 block – human KCNK3 channel inhibition, primary screen; O14649; CHO-KCNK3 thallium flux, FluxOR fluorescence; hits give low values; B-score at 10 µM; 0.84% of 340,000 active; AID 602410;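 active = B-score under library mean minus 4 SD, starting fluorescence ratio at most library mean plus 5 SD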;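 also: more negative B-score means stronger inhibition of thallium flux through KCNK3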
Target sequence (O14649 whole entry, looked up): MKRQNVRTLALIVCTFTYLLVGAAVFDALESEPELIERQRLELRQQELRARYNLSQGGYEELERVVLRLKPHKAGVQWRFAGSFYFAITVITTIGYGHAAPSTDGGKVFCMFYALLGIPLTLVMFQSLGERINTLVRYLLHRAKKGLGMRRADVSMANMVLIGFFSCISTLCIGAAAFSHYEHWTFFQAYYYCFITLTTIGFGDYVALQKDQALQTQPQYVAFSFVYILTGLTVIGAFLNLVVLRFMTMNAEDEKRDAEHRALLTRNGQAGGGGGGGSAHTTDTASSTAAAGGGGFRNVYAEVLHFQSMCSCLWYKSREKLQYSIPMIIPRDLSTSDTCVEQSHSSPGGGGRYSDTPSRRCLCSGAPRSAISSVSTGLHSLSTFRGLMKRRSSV
The depositor's hits bear a star. This is a sample that favours compounds with a hit; in the whole collection about 3.7% have one here.

What do the screens show for `OCC1(CCCc2ccccc2)CCN(Cc2cc(F)ccc2F)CC1`?
KCNQ1 pot: inactive; KCNQ1 block: inactive; KCNK9 block: inactive; hERG rescue: -5; Kir21 block: -4.4*; KCNK3 block: inactive

How did O=C(CN1CCCN(S(=O)(=O)c2ccc(Br)s2)CC1)Nc1ccc(Cl)cc1 do in these assays?
KCNQ1 pot: inactive; KCNQ1 block: inactive; KCNK9 block: inactive; hERG rescue: -12; Kir21 block: 1.2; KCNK3 block: -9.3*

How did COc1ccc(CCNC(=O)CSc2nc3ccsc3c(=O)n2CC2CCC(C(=O)O)CC2)cc1OC (configuration not stated) do in these assays?
KCNQ1 pot: inactive; KCNQ1 block: inactive; KCNK9 block: inactive; hERG rescue: -6; Kir21 block: 1.8; KCNK3 block: inactive

How did CN(C)CCN(Cc1ccccc1)S(=O)(=O)c1ccc2c(c1)n(C)c(=O)c(=O)n2C do in these assays?
KCNQ1 pot: inactive; KCNQ1 block: inactive; KCNK9 block: -7*; hERG rescue: -4; Kir21 block: -2.6; KCNK3 block: inactive

Results for CCN(CC)c1ccc(/C=C/c2ccc3ccc(OC)cc3[n+]2CC)cc1 ?
KCNQ1 pot: inactive; KCNQ1 block: inactive; KCNK9 block: -7.1*; hERG rescue: -41; Kir21 block: -16*; KCNK3 block: -13*

What do the screens show for `CCc1ccc(C(=O)NNC(=O)c2cccc(S(=O)(=O)N3CCN(C)CC3)c2)cc1`?
KCNK3 block: inactive

How did CC(=O)Nc1ccc(NC(=O)CCNC(=O)c2ccccc2Cl)cc1 do in these assays?
KCNQ1 pot: inactive; KCNQ1 block: inactive; KCNK9 block: inactive; hERG rescue: -3; Kir21 block: -2.5; KCNK3 block: inactive

How did Cc1noc(C)c1COc1ccccc1C(=O)NCCOc1ccccc1F do in these assays?
KCNK3 block: inactive

Results for CCC(C)(C)n1nnnc1C(C(C)C)N(Cc1cccnc1)Cc1ccco1 (configuration not stated) ?
KCNQ1 pot: inactive; KCNQ1 block: inactive; KCNK9 block: inactive; hERG rescue: -4; Kir21 block: -0.09; KCNK3 block: inactive

Results for O=c1c(-c2ccccc2)c[nH]n1-c1cccc([N+](=O)[O-])c1 ?
KCNQ1 pot: inactive; KCNQ1 block: 7*; KCNK9 block: inactive; hERG rescue: -12; Kir21 block: 1.3; KCNK3 block: inactive

How did COCCN(CCOC)Cc1c(O)ccc2c1O/C(=C\c1ccc(C)o1)C2=O do in these assays?
KCNQ1 pot: inactive; KCNQ1 block: 9*; KCNK9 block: inactive; hERG rescue: -22; Kir21 block: -6.8; KCNK3 block: inactive

How did COc1ccc(CSc2ccc(-c3nc4ccccn4c3NCc3ccccc3)cc2OC)cc1 do in these assays?
KCNQ1 pot: inactive; KCNQ1 block: 6*; KCNK9 block: inactive; hERG rescue: -7; Kir21 block: -1.2; KCNK3 block: inactive

How did CSc1ccccc1NC(=O)COC(=O)c1ccc(-n2nc(C)cc2C)cc1 do in these assays?
KCNK3 block: inactive

How did C=CCN(C(=O)C1CSC2(C)CCC(=O)N12)c1nc(-c2ccccc2)cs1 (configuration not stated) do in these assays?
KCNQ1 pot: inactive; KCNQ1 block: 6*; KCNK9 block: inactive; hERG rescue: -5; Kir21 block: 0.89; KCNK3 block: inactive

Results for Cc1ccsc1CN(C(=O)c1ccccc1)C1CCS(=O)(=O)C1 (configuration not stated) ?
KCNQ1 pot: inactive; KCNQ1 block: inactive; KCNK9 block: inactive; hERG rescue: -8; Kir21 block: 0.01; KCNK3 block: inactive

Results for CC(=O)c1ccc(OC(=O)COc2ccccc2Cl)cc1 ?
KCNQ1 pot: inactive; KCNQ1 block: inactive; KCNK9 block: inactive; hERG rescue: -2; Kir21 block: 0.03; KCNK3 block: inactive

Results for N#Cc1cccc(NC(=O)c2nc(-c3ccccc3)n(-c3ccccc3)n2)c1 ?
KCNQ1 pot: inactive; KCNQ1 block: inactive; KCNK9 block: inactive; hERG rescue: 7.1*; Kir21 block: 0.72; KCNK3 block: inactive

What do the screens show for `CC(=O)Oc1ccc(C(=O)Nc2ccc(S(=O)(=O)NCC3CCCO3)cc2)cc1` (configuration not stated)?
KCNQ1 pot: inactive; KCNQ1 block: inactive; KCNK9 block: inactive; hERG rescue: -6; Kir21 block: -2.8; KCNK3 block: inactive
